Laboratory results from ChEMBL document CHEMBL1146755, “Potent nonpeptide vasopressin receptor antagonists based on oxazino- and thiazinobenzodiazepine templates” (Bioorg Med Chem Lett, 2004).

Tests used:
Vasopressin V2 receptor [1] = target: T1, Vasopressin V2 receptor (Homo sapiens, UniProt P30518); assay: Inhibition of [3H]AVP binding to recombinant human vasopressin V2 receptor
Method in brief: (§1)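 Competition binding on membranes from HEK-293 cells transfected with recombinant human V1a or V2 receptor; Ki values reported in nM.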

Vasopressin V1a receptor [2] = target: T2, Vasopressin V1a receptor (Homo sapiens, UniProt P37288); assay: Inhibition of [3H]AVP binding to recombinant human vasopressin V1a receptor; method in brief: as §1
Target sequence in this assay (P37288 whole entry): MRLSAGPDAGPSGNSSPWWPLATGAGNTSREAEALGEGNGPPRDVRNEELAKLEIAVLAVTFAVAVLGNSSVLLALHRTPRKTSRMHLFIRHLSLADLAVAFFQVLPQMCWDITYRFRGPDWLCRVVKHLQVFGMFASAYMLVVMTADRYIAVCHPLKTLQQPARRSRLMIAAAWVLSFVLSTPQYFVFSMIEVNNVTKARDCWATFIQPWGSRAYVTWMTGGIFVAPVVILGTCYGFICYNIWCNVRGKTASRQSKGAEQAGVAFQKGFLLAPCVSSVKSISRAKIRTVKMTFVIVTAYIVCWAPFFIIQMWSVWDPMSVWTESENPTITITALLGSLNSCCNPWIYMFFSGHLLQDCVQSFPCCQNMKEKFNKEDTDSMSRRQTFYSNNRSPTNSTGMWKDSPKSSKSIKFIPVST

Vasopressin V1a receptor [3] = target: T2, Vasopressin V1a receptor; assay: Inhibition of 1 nM AVP-induced calcium mobilisation in cells expressing human vasopressin V1a receptor
Method in brief: (§2)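 HEK-293 cells expressing human receptor stimulated with 1 nM AVP; antagonism read as change in intracellular Ca2+ (V1a) or cAMP accumulation (V2).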
Target sequence in this assay (P37288 whole entry): as above

Vasopressin V2 receptor [4] = target: T1, Vasopressin V2 receptor; assay: Inhibition of 1 nM AVP-induced cAMP accumulation in cells expressing human vasopressin V2 receptor; type: functional; method in brief: as §2
Vasopressin V1a receptor [5] = target: T2, Vasopressin V1a receptor; assay: Inhibition of [3H]AVP binding to recombinant human vasopressin V1a receptor at 1000 nM
Target sequence in this assay (P37288 whole entry, looked up): as the sequence (P37288 whole entry) above

Vasopressin V1a receptor [6] = target: T2, Vasopressin V1a receptor; assay: Inhibition of [3H]AVP binding to recombinant human vasopressin V1a receptor at 100 nM
Target sequence in this assay (P37288 whole entry, looked up): as the sequence (P37288 whole entry) above

T1 sequence (P30518 whole entry): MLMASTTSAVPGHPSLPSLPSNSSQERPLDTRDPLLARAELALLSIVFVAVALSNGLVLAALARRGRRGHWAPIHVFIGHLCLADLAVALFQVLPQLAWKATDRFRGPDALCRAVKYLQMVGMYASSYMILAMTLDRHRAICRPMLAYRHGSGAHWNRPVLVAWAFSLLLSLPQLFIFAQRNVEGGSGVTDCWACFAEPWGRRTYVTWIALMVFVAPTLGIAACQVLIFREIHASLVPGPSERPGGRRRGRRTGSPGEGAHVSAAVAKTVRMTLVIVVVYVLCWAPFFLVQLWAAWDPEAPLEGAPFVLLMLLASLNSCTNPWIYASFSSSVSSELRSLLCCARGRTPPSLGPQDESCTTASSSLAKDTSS

O=C(Nc1ccc(C(=O)N2CC3CSCCN3Cc3ccccc32)c(O)c1)c1ccccc1-c1ccccc1 (centres undefined)
Ki (Vasopressin V2 receptor [1]): 3.2 nM | Ki (Vasopressin V1a receptor [2]): 110 nM

COc1ccc(-c2ccccc2)c(C(=O)Nc2ccc(C(=O)N3C[C@H]4COCCN4Cc4ccccc43)c(Cl)c2)c1
Ki (Vasopressin V2 receptor [1]): 17 nM | Ki (Vasopressin V1a receptor [2]): Not Active

O=C(Nc1ccc(C(=O)N2C[C@@H]3CSCCN3Cc3ccccc32)cc1)c1ccccc1-c1ccccc1
Ki (Vasopressin V1a receptor [3]): 1300 nM | Ki (Vasopressin V1a receptor [2]): 290 nM

O=C(Nc1ccc(C(=O)N2C[C@H]3COCCN3Cc3ccccc32)c(Cl)c1)c1ccc(F)cc1-c1ccccc1
Ki (Vasopressin V2 receptor [4]): 2 nM | Ki (Vasopressin V2 receptor [1]): 1.9 nM | Ki (Vasopressin V1a receptor [3]): 700 nM | Ki (Vasopressin V1a receptor [2]): Not Active

Cc1ccc(F)cc1C(=O)Nc1ccc(C(=O)N2Cc3cccn3Cc3ccccc32)c(Cl)c1 [LIXIVAPTAN]
Ki (Vasopressin V2 receptor [4]): 23 nM | Ki (Vasopressin V2 receptor [1]): 2.3 nM | Ki (Vasopressin V1a receptor [3]): 6000 nM | Ki (Vasopressin V1a receptor [2]): 44 nM

O=C(Nc1ccc(C(=O)N2CC3CSCCN3Cc3ccc(F)c(F)c32)cc1)c1ccccc1-c1ccccc1 (centres undefined)
Ki (Vasopressin V2 receptor [1]): 18 nM | Ki (Vasopressin V1a receptor [2]): Not Active

O=C(Nc1ccc(C(=O)N2CC3CSCCN3Cc3ccccc32)c(Cl)c1)c1ccc(F)cc1-c1ccccc1 (centres undefined)
Ki (Vasopressin V2 receptor [1]): 3.7 nM | Ki (Vasopressin V1a receptor [2]): 410 nM

Cc1ccc(F)cc1C(=O)Nc1ccc(C(=O)N2C[C@H]3COCCN3Cc3ccccc32)c(Cl)c1
Ki (Vasopressin V2 receptor [4]): 12 nM | Ki (Vasopressin V2 receptor [1]): 2.8 nM | Ki (Vasopressin V1a receptor [3]): 2000 nM | Ki (Vasopressin V1a receptor [2]): 100 nM

O=C(Nc1ccc(C(=O)N2C[C@H]3COCCN3Cc3ccccc32)c(Cl)c1)c1ccccc1-c1ccccc1
Ki (Vasopressin V2 receptor [4]): 4 nM | Ki (Vasopressin V2 receptor [1]): 0.9 nM | Ki (Vasopressin V1a receptor [3]): 600 nM | Ki (Vasopressin V1a receptor [2]): 24 nM

COc1cc(NC(=O)c2ccccc2-c2ccccc2)ccc1C(=O)N1CC2CSCCN2Cc2ccccc21 (centres undefined)
Ki (Vasopressin V2 receptor [1]): 15 nM | Ki (Vasopressin V1a receptor [2]): Not Active

O=C(Nc1ccc(C(=O)N2CC3COCCN3Cc3ccccc32)c(Cl)c1)c1ccccc1-c1ccccc1 (single isomer, unassigned)
Ki (Vasopressin V2 receptor [4]): 170 nM | Ki (Vasopressin V2 receptor [1]): 15 nM | Ki (Vasopressin V1a receptor [3]): 14000 nM | Ki (Vasopressin V1a receptor [2]): 640 nM

Cc1ccc2c(c1)N(C(=O)c1ccc(NC(=O)c3ccccc3-c3ccccc3)cc1)CC1CSCCN1C2 (centres undefined)
Ki (Vasopressin V2 receptor [4]): 23 nM | Ki (Vasopressin V2 receptor [1]): 8 nM | Ki (Vasopressin V1a receptor [3]): 14000 nM | Ki (Vasopressin V1a receptor [2]): 18 nM

O=C(Nc1ccc(C(=O)N2C[C@H]3COCCN3Cc3ccccc32)c(Cl)c1)c1cc(O)ccc1-c1ccccc1
Ki (Vasopressin V2 receptor [4]): 70 nM | Ki (Vasopressin V2 receptor [1]): 13 nM | Ki (Vasopressin V1a receptor [3]): 1900 nM | Ki (Vasopressin V1a receptor [2]): Not Active

O=C(Nc1ccc(C(=O)N2CC3CS(=O)(=O)CCN3Cc3ccccc32)cc1)c1ccccc1-c1ccccc1 (centres undefined)
Ki (Vasopressin V2 receptor [4]): 40 nM | Ki (Vasopressin V2 receptor [1]): 65 nM | Ki (Vasopressin V1a receptor [3]): 1400 nM | Ki (Vasopressin V1a receptor [2]): Not Active

Cc1ccc(F)cc1C(=O)Nc1ccc(C(=O)N2CC3CSCCN3Cc3ccccc32)c(Cl)c1 (centres undefined)
Ki (Vasopressin V2 receptor [4]): 300 nM | Ki (Vasopressin V2 receptor [1]): 60 nM | Ki (Vasopressin V1a receptor [3]): 14000 nM | Ki (Vasopressin V1a receptor [2]): Not Active

O=C(Nc1ccc(C(=O)N2CC3CSCCN3Cc3ccccc32)c(Cl)c1)c1cc(F)ccc1-c1ccccc1 (centres undefined)
Ki (Vasopressin V2 receptor [4]): 70 nM | Ki (Vasopressin V2 receptor [1]): 37 nM | Ki (Vasopressin V1a receptor [3]): 14000 nM | Ki (Vasopressin V1a receptor [2]): Not Active

O=C(Nc1ccc(C(=O)N2CC3CSCCN3Cc3ccccc32)cc1)c1ccccc1-c1ccccc1 (centres undefined)
Ki (Vasopressin V1a receptor [3]): 8000 nM | Ki (Vasopressin V1a receptor [2]): 49 nM

O=C(Nc1ccc(C(=O)N2CC3CSCCN3Cc3cccc(Cl)c32)cc1)c1ccccc1-c1ccccc1 (centres undefined)
Ki (Vasopressin V2 receptor [1]): 10 nM | Ki (Vasopressin V1a receptor [2]): Not Active

O=C(Nc1ccc(C(=O)N2C[C@H]3COCCN3Cc3ccccc32)c(Cl)c1)c1ccccc1-c1ccc(O)cc1
Ki (Vasopressin V2 receptor [4]): 11 nM | Ki (Vasopressin V2 receptor [1]): 4.2 nM | Ki (Vasopressin V1a receptor [3]): 4200 nM | Ki (Vasopressin V1a receptor [2]): Not Active

O=C(Nc1ccc(C(=O)N2C[C@H]3CSCCN3Cc3ccccc32)cc1)c1ccccc1-c1ccccc1
Ki (Vasopressin V1a receptor [3]): 1400 nM | Ki (Vasopressin V1a receptor [2]): 84 nM

O=C(Nc1ccc(C(=O)N2CC3CSCCN3Cc3ccc(F)cc32)cc1)c1ccccc1-c1ccccc1 (centres undefined)
Ki (Vasopressin V2 receptor [1]): 9 nM | Ki (Vasopressin V1a receptor [2]): Not Active

O=C(Nc1ccc(C(=O)N2CC3CSCCN3Cc3ccccc32)c(F)c1)c1ccccc1-c1ccccc1 (centres undefined)
Ki (Vasopressin V2 receptor [1]): 10 nM | Ki (Vasopressin V1a receptor [2]): Not Active

O=C(Nc1ccc(C(=O)N2C[C@H]3CSCCN3Cc3ccccc32)c(Cl)c1)c1ccccc1-c1ccccc1
Ki (Vasopressin V2 receptor [4]): 17 nM | Ki (Vasopressin V2 receptor [1]): 3.7 nM | Ki (Vasopressin V1a receptor [3]): 14000 nM | Ki (Vasopressin V1a receptor [2]): 250 nM

COc1ccc(-c2ccccc2C(=O)Nc2ccc(C(=O)N3C[C@H]4COCCN4Cc4ccccc43)c(Cl)c2)cc1
Ki (Vasopressin V2 receptor [4]): 3 nM | Ki (Vasopressin V2 receptor [1]): 2.8 nM | Ki (Vasopressin V1a receptor [3]): 1900 nM | Ki (Vasopressin V1a receptor [2]): Not Active

COc1cccc(-c2ccccc2C(=O)Nc2ccc(C(=O)N3C[C@H]4COCCN4Cc4ccccc43)c(Cl)c2)c1
Ki (Vasopressin V2 receptor [4]): 2 nM | Ki (Vasopressin V2 receptor [1]): 3.7 nM | Ki (Vasopressin V1a receptor [3]): 3400 nM | Ki (Vasopressin V1a receptor [2]): Not Active

COc1ccc(C(=O)Nc2ccc(C(=O)N3C[C@H]4COCCN4Cc4ccccc43)c(Cl)c2)c(-c2ccccc2)c1
Ki (Vasopressin V2 receptor [4]): 5 nM | Ki (Vasopressin V2 receptor [1]): 4.2 nM | Ki (Vasopressin V1a receptor [3]): 1300 nM | Ki (Vasopressin V1a receptor [2]): Not Active

O=C(Nc1ccc(C(=O)N2C[C@H]3COCCN3Cc3ccccc32)c(Cl)c1)c1cc(F)ccc1-c1ccccc1
Ki (Vasopressin V2 receptor [4]): 12 nM | Ki (Vasopressin V2 receptor [1]): 11 nM | Ki (Vasopressin V1a receptor [3]): 6400 nM | inhibition (Vasopressin V1a receptor [5]): 62%

O=C(Nc1ccc(C(=O)N2CC3CSCCN3Cc3ccccc32)c(Cl)c1)c1ccccc1-c1ccccc1 (centres undefined)
Ki (Vasopressin V2 receptor [1]): 11 nM | Ki (Vasopressin V1a receptor [2]): 490 nM

O=C(Nc1ccc(C(=O)N2C[C@H]3COCCN3Cc3ccccc32)c(Cl)c1)c1ccc(O)cc1-c1ccccc1
Ki (Vasopressin V1a receptor [3]): 1600 nM | Ki (Vasopressin V1a receptor [2]): 30 nM

O=C(Nc1ccc(C(=O)N2C[C@H]3COCCN3Cc3ccccc32)c(Cl)c1)c1ccccc1-c1cccc(O)c1
Ki (Vasopressin V2 receptor [4]): 20 nM | Ki (Vasopressin V2 receptor [1]): 5 nM | Ki (Vasopressin V1a receptor [3]): 11000 nM | Ki (Vasopressin V1a receptor [2]): Not Active

Cc1cc(NC(=O)c2ccccc2-c2ccccc2)ccc1C(=O)N1CC2CSCCN2Cc2ccccc21 (centres undefined)
Ki (Vasopressin V2 receptor [1]): 10 nM | Ki (Vasopressin V1a receptor [2]): Not Active

O=C(Nc1ccc(C(=O)N2C[C@H]3COCCN3Cc3ccccc32)cc1)c1ccccc1-c1ccccc1
Ki (Vasopressin V2 receptor [4]): 16 nM | Ki (Vasopressin V2 receptor [1]): 3.7 nM | inhibition (Vasopressin V1a receptor [6]): 69%
